An excerpt weighted towards active compounds, which were near 8.7% of everything screened.
Cav3 T inh – Cav3.2 calcium influx blockers – cell-based, Fluo-4 calcium fluorescence, FDSS, MLSMR library, primary screen. Voltage-dependent T-type calcium channel subunit alpha-1H (Homo sapiens), O95180. Cav3.2-expressing cells; hits give low values. B-score at 10 µM. 4% of 100,000 active. AID 449739, 2010;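 active means single-dose well whose peak fluorescence ratio is a statistical outlier from its plate by either plate-standardised score or position-corrected B-score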
PostGolgi yeast – phenotypic screen on post-Golgi transport, primary screen | post-Golgi transport phenotypic cell assay | inhibition, % at 10 µM | 0.9% of 98,000 active;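 further: yeast cells grown in 1536-well plates; yeast grown about 18 h at 30C before absorbance read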
PostGolgi ctrl – growth inhibition of yeast control strain, primary screen, counter-screen for post-Golgi transport modulator project. 5% of 98,000 active. inhibition, % at 10 µM. efflux-deficient yeast background strain, growth absorbance A615, 16 h
E coli WT exp – growth inhibitors of wild-type E. coli, primary screen, strain BW25113, expanded library, OD600; 0.15% of 98,000 active; AID 710, 2007; growth inhibition, % at 100 µM; OD600 absorbance;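 active means growth inhibition above about 50% at one test dose, limit read from the data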;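 further: growth measured after 20 h incubation at 37 °C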
tolC growth inh – growth inhibitors of E. coli tolC mutant, primary screen, strain BW25113 ΔtolC::kan, 384-well | OD615 | growth inhibition, % at 10 µM (by protocol) | 2.2% of 65,000 active | AID 573, 2007;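 active means growth inhibition at or above a cutoff equal to the mean over every tested compound plus 3 SD, cut at about 60% in these data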;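 further: growth measured after 20 h incubation at 37 °C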
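Assay system: tolC-deleted E. coli BW25113. Medium: kanamycin-containing LB broth (50 µg/mL). Dosing: 10 µM final, single dose. Timing: bacterial growth with compound for 20 h at 37 °C. Detection: A615 absorbance measurement. Read-out basis: growth inhibition in percent.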
Pyk2 oligo antag – antagonists of Pyk2 self-association, primary screen, Q293 cells, FERM NanoBiT luminescence, HTS. z-score (the deposit names both 25 µM and 10 µM). AID 1347419, 2020. Protein-tyrosine kinase 2-beta (Homo sapiens), Q14289. hits give low values. 0.83% of 99,000 active;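 active means Z-score of -3 or lower, scaled per plate to the spread of control and sample wells; inactive means z-score above -3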;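 further: negative z-score means lost luminescence so less FERM oligomerization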
Numbers without * were called inactive; / = no result shown. Unless noted, no stated cut-off is given here; in the data, active means inhibition above about 30%; inactive means the rest.

SMILES	Cav3 T inh	PostGolgi yeast	PostGolgi ctrl	E coli WT exp	tolC growth inh	Pyk2 oligo antag
Cc1ccc(N2C(=O)NC(=O)C3(Cc4ccccc4N4CCN(c5ccccc5)CC43)C2=O)cc1 (configuration not stated)	-6.83*	-2.2	8.6	-25.0	11.8	0.4
CC(O)CNc1ccc([N+](=O)[O-])c2cccnc12 (configuration not stated)	/	/	/	/	/	-0.66
CCOC(=O)c1c(C)n(Cc2ccc3c(c2)OCO3)c2ccc(O)cc12	0.00731	2.6	1.8	-7.0	/	-3.28*
Cc1sc2ncn(CC(=O)NCCCC(=O)N3CCC4(CC3)OCCO4)c(=O)c2c1C	0.0373	-13.0	35.5*	0.0	/	0.19
CC(C)(C)OC(=O)c1c(N)n(Cc2ccco2)c2nc3ccccc3nc12	-5.32*	2.1	22.0	1.0	10.3	0.69
CN(C)c1ccc(N=Cc2c(O)n(CCC3=CCCCC3)c(=O)[nH]c2=O)cc1	0.0795	9.3	12.7	-11.0	-10.1	-3.42*
Cc1ccc(S(=O)(=O)NC(CC(=O)N2CCC3(CC2)OCCO3)c2ccco2)cc1 (configuration not stated)	0.201	1.4	3.2	10.0	-4.8	0.52
O=C(c1ccco1)c1cn(Cc2ccccc2)c2ccccc12	-2.46	7.1	-0.8	-8.0	/	-0.23
CC(=O)C1=C(C)OC(N)=C(C(=O)OC(C)C)C12C(=O)Nc1ccccc12 (configuration not stated)	-0.44	15.0	0.3	9.0	-9.4	1.14
C=C1C2C[C@H](O)C(C)(C)[C@@]2(O)[C@H](O)C[C@]23C[C@@](C)(O)[C@H](CC[C@H]12)[C@H]3OC(C)=O (some centres not stated)	0.384	/	/	/	/	/
CN1C(=O)C(=Cc2ccc(N3CCCCCC3)o2)C(=O)N(C)C1=S	-7.05*	-3.1	19.1	-13.0	/	-1.01
C=C(C)[C@@]12OC3(c4ccccc4)O[C@@H]1C1[C@@H]4O[C@]4(CO)[C@@H](O)[C@]4(O)C(=O)C(C)=C[C@H]4[C@@]1(O3)[C@H](C)[C@H]2OC(=O)/C=C/C=C/c1ccccc1 (some centres not stated)	-4.42*	/	/	/	/	/
CC(C)C(=O)c1cn(Cc2ccc(C#N)cc2)c2ccccc12	-5.65*	/	/	/	/	-0.12
CC12CN3CC(c4ccccc4)(CN(C1)C31CCCCC1)C2=O	-0.234	3.9	2.4	0.0	-9.8	-0.33
Cc1c2ccncc2c(C)c2c1[nH]c1ccccc12	-4.4*	/	/	/	-15.8	/
COC[C@]12CN(C)C3C4[C@H](OC)[C@H]1C3([C@@H](OC)C[C@H]2O)[C@@H]1C[C@@]2(O)[C@H](OC(=O)c3ccccc3)[C@@H]1[C@]4(OC(C)=O)[C@@H](O)[C@@H]2OC	-0.264	/	/	/	/	/
CCOP(=O)(C#CC(C)(C)C)C(O)(c1ccccc1)C(F)(F)F (configuration not stated)	-5.61*	1.5	22.0	-4.0	12.4	-0.22
O=c1c(C=NCc2cccs2)c(O)n(C2CCCCC2)c(=O)n1C1CCCCC1	-4.36*	3.6	7.3	24.0	/	-1.87
Clc1cccc(C2NCCc3[nH]cnc32)c1 (configuration not stated)	/	-28.3	39.6*	-3.0	/	0.55
CCOc1cc2[nH]c(=S)n(CCCC(=O)N3CCC4(CC3)OCCO4)c(=O)c2cc1OCC	1.2	6.1	39.4*	4.0	9.6	0.37
COCCNC(=O)c1c(N)n(Cc2ccco2)c2nc3ccccc3nc12	-1.57	-1.1	50.8*	-25.0	/	0.95
CN1CC[C@@H](c2ccc(F)cc2)[C@H](COc2ccc3c(c2)OCO3)C1	-1.67	/	/	/	/	/
c1ccc2c(c1)[nH]c1cnccc12	-0.0758	/	/	/	12.2	/
C/C=C1/CN2C3CC1C(CO)(C(=O)OC)C2Cc1c3n(C)c2ccccc12 (configuration not stated)	0.624	/	/	/	/	/
O=C(Cn1ncc2c3ccccc3n(Cc3ccccc3)c2c1=O)N1CCC2(CC1)OCCO2	-10.8*	-8.9	4.7	-2.0	11.3	/
CCN1CCN(Cc2nnnn2C(C)(C)C)CC1	0.215	-0.8	22.5	-5.0	1.1	/
CCCCCCN=Cc1c(O)n(C)c(=O)n(C)c1=O	0.399	3.7	25.4	2.0	/	0.45
CCOC(=O)c1c(C)n(Cc2ccco2)c2ccc(O)cc12	0.322	-8.3	14.1	-1.0	-3.1	-1.39
COC(=O)C1=C(c2cc3ccccc3o2)C[C@@H]2CC[C@H]1N2C(=O)NCc1cccc2ccccc12	-3.62*	/	/	/	/	/

Compound activity: PubChem BioAssay, several laboratories
